Published values pooled from the literature.
CDK1: Cyclin-dependent kinase 1 (CDK1, Homo sapiens, UniProt P06493)
DPP4: Dipeptidyl peptidase 4 (DPP4, Homo sapiens, UniProt P27487)

Compound	target	test	setting	measurement	value
CCO[C@@H](Cc1ccc(OCCc2ccc(OS(C)(=O)=O)cc2)cc1)C(=O)O	CDK1	enzyme activity, inhibitor, ADP detection	10 µM	inhibition	65.9%
COc1cc(-c2cncc3c2CN(C)Cc2cc(N4CCNCC4)ccc2-3)cc(OC)c1OC	Ephrin type-A receptor 2 (EPHA2, Homo sapiens, UniProt P29317)	enzyme activity, inhibitor	1 µM	remaining activity	103%
CN(C)c1ncnc2c1ncn2[C@@H]1O[C@H](CCl)[C@@H](NC(=O)[C@@H](CSC(c2ccccc2)c2ccccc2)NC(=O)OC(C)(C)C)[C@H]1O	Aminopeptidase N (ANPEP, Homo sapiens, UniProt P15144)	enzyme activity, inhibitor, fluorescence	10 µM	inhibition	0%
Cn1c(=O)cc(N2CCC(N)CC2)n(Cc2nc3ccc(Br)cc3c(=O)n2-c2ccccc2)c1=O	DPP4	enzyme activity, inhibitor	20 µM	inhibition	12.9%
Cc1cc2cc(Oc3ccnc(Nc4cccc(CS(=O)(=O)NCCN(C)C)c4)n3)ccc2[nH]1	CDK1	enzyme activity, inhibitor, ADP detection	100 µM	inhibition	100%
C=CC(=O)N1CCC(COCC(=O)N2CCN(c3nc(-c4cnc(N)nc4C(F)F)nc(N4CCOC[C@@H]4C)n3)CC2)CC1	Calcium/calmodulin-dependent protein kinase kinase 2 (CAMKK2, Homo sapiens, UniProt Q96RR4)	binding, competition with immobilised ligand	1 µM	remaining binding	99%
Cc1cc([C@@H](C)Nc2ccccc2C(=O)O)c2nc(N3CCC(F)(F)CC3)c(C#N)c(=O)n2c1	Mitogen-activated protein kinase 3 (MAPK3, Homo sapiens, UniProt P27361)	binding, competition with immobilised ligand	1 µM	remaining binding	100%
O=C(Cn1cc(C=CC(=O)c2ccc(F)cc2)nn1)Nc1nc(-c2ccccc2)cs1	Stromelysin-2 (Homo sapiens, UniProt P09238)	enzyme activity, inhibitor	0.5 µM	inhibition	82.4%
Cn1c(=O)cc(N2CCC(N)CC2)n(Cc2nc3ccccc3c(=O)n2-c2cccc(C(F)(F)F)c2)c1=O	DPP4	enzyme activity, inhibitor	20 µM	inhibition	25.6%
O=C1NC(=NCc2cccs2)S/C1=C\c1ccc2ncccc2c1	CDK1	enzyme activity, inhibitor, ADP detection	100 µM	inhibition	100%
Cn1c(=O)cc(N2CCC(N)CC2)n(Cc2nc3ccc(Br)cc3c(=O)n2-c2cccc(F)c2)c1=O	DPP4	enzyme activity, inhibitor	20 µM	inhibition	46.8%
CNc1ncc2c(/C=C/C(=O)N3CCC(OC)CC3)nn(Cc3cccc(C(F)(F)F)c3)c2n1	RAC-alpha serine/threonine-protein kinase (AKT1, Homo sapiens, UniProt P31749)	enzyme activity, inhibitor, radiometric	1 µM	remaining activity	101%
